# Compounds with a hit are over-represented: about 3.7% of the library has one in this group of screens.
# KCNK3 block – human KCNK3 channel inhibitors, primary screen, CHO cells, FluxOR thallium flux, B-score; Potassium channel subfamily K member 3 (Homo sapiens), O14649; FluxOR fluorescence; active compounds read low; B-score at 10 µM; 0.84% of 340,000 active; AID 602410, 2012;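 active = B-score under library mean minus 4 SD, starting fluorescence ratio at most library mean plus 5 SD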;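 also: more negative B-score means stronger inhibition of thallium flux through KCNK3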
# Kir21 inh – inhibitors of mouse Kir2.1 inward-rectifier potassium channel; Inward rectifier potassium channel 2 (Mus musculus), P35561; HEK293-Kir2.1, FluxOR thallium flux fluorescence; active compounds read low; B-score at 10 µM; 0.85% of 310,000 active;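 active = fluorescence ratio B-score at or below minus 3 SD of library scores, with starting-brightness B-score within 2 SD, cut at about -4.2 in these data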;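 also: channel flux triggered by added potassium and thallium sulfate stimulus; B-score of peak minus minimum fluorescence over baseline after thallium stimulus; more negative B-score means stronger Kir2.1 block with less thallium influx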
# KCNK9 inh – KCNK9 potassium channel inhibitors, primary screen, HEK293 cells, thallium flux | B-score at 10 µM | AID 488922, 2010 | Potassium channel subfamily K member 9 (Homo sapiens), Q9NPC2 | FluxOR thallium flux fluorescence; active compounds read low | 1.2% of 310,000 active;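 active = ratio B-score over 3 SD below the library mean, with starting fluorescence within 5 SD of its mean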;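 also: negative B-score means less thallium flux so channel inhibition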
# KCNQ1 act – potentiators or activators of KCNQ1 channel, primary screen, cell-based, thallium flux, high-throughput; CHO-K1 KCNQ1, thallium flux FluxOR fluorescence; active compounds read high; B-score at 10 µM; 0.35% of 310,000 active; AID 2648, 2010;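 active = fluorescence ratio B-score, a plate-corrected score, at least three library SD, with initial intensity B-score within 5 SD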
#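 Assay system: CHO-K1 cells stably expressing KCNQ1; Medium: assay buffer with matched DMSO; Also added: K+/Tl+ depolarizing stimulus; Dosing: single dose; Timing: dye 90 min, compound 20 min, room temperature; Measured by: kinetic FluxOR thallium fluorescence, 10-s 1-Hz baseline, 110-s post-stimulus read; Read-out: peak-minus-minimum fluorescence over initial fluorescence, negative-control normalized, B-scored.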
# hERG rescue – hERG rescue from dofetilide block, primary screen, cell-based, CHO-hERG, FluxOR thallium flux, dofetilide IC70. 0.51% of 310,000 active. dofetilide IC70 present. activation (rescue from dofetilide block), less the hit threshold, % at 10 µM;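 active = activation above the mean of controls blocked by dofetilide plus 5 SD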;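 also: thallium influx through hERG after potassium depolarization seen as dye fluorescence rise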
# KCNQ1 block – inhibitors of human KCNQ1 channel, primary screen, cell-based, thallium flux, high-throughput; Potassium voltage-gated channel subfamily KQT member 1 (Homo sapiens), P51787; CHO-K1 KCNQ1, FluxOR thallium flux fluorescence; active compounds read high; B-score at 10 µM; 1.3% of 310,000 active;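 active = compounds whose thallium flux B-score, printed positive for inhibition, exceeds three library SD while starting fluorescence stays within three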;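 also: channel opened by potassium depolarization with thallium stimulus after 20 min compound exposure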
# KCNK9 block conf – KCNK9 potassium channel inhibitors, confirmation, HEK293 cells, thallium flux, duplicate; shares compounds with KCNK9 inh; FluxOR thallium flux fluorescence; 43% of 4,900 active; inhibition, % at 10 µM; AID 492992, 2010;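 active = thallium signal inhibited by more than 5 SD of the compound-free buffer control wells, on both duplicate plates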;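 also: 0% = assay buffer control wells without compound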
# Kir2-1 spec – mouse Kir2.1 channel inhibition, confirmation, selectivity assay for KCNK9 modulator project, cell-based, HEK293, thallium flux; 4% of 4,900 active; inhibition, % at 10 µM; AID 492993, 2010; shares compounds with KCNK9 inh; Kir2.1 cells, FluxOR thallium flux fluorescence;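 active = thallium signal drop more than 5 SD beyond the mean of the no-compound control wells, seen in both duplicate plates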;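 also: signal is fluorescence rise after thallium addition divided by baseline fluorescence; plate controls were assay buffer only for no effect and full block by chlorpromazine control for full effect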
# KCNK9 uninduced – thallium flux in non-induced HEK293 cells, confirmation, counter-screen for KCNK9 inhibitor project, cell-based, second counter screen, non-induced KCNK9-HEK293. inhibition, % at 10 µM. FluxOR thallium flux. shares compounds with KCNK9 inh. AID 492997, 2010. 40% of 4,900 active;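 active = thallium signal drop beyond 5 SD of the untreated control mean, on both duplicate plates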;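 also: plate controls were buffer only IC0 wells for no effect and SID17386958 at its maximal inhibitory level for full effect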
# KCNK3 inh conf – retest of human KCNK3 channel inhibitors, confirmation, CHO cells, FluxOR thallium flux, triplicate; shares compounds with KCNK3 block; FluxOR fluorescence; 0% buffer, 100% carvedilol maximal block; ratio percent of control, % at 10 µM; 99% of 2,400 active; AID 651638, 2012;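 active = ratio percent of control, averaged over triplicates, above buffer control mean plus 5 SD, cut at about 64% in these data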;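 also: ratio is the fluorescence rise from min to max over baseline after thallium stimulus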
# KCNK3 noninduced – thallium flux inhibition in non-induced cells, primary screen, counter-screen for KCNK3 inhibitor project, cell-based, non-induced KCNK3 line, FluxOR thallium, triplicate; 40% of 2,400 active; non-induced KCNK3 parental cells; active compounds read low; thallium flux ratio (lower = more inhibition) at 10 µM; shares compounds with KCNK3 block;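 active = thallium flux ratio, averaged over three wells, more than 5 SD below the buffer control mean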;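 also: host cells are CHO cells without KCNK3 induction; ratio is peak minus trough fluorescence over baseline then normalized to buffer controls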
# * = called active by the depositor; i = inactive; nt = no result shown.
SMILES,KCNK3 block,Kir21 inh,KCNK9 inh,KCNQ1 act,hERG rescue,KCNQ1 block,KCNK3 inh conf,KCNK3 noninduced,others
COc1ccccc1CN1CCN(C(=O)COc2ccc3ccccc3c2)CC1,i,-6.2,i,i,-5,i,nt,nt,KCNK9 block conf=i;Kir2-1 spec=33%*;KCNK9 uninduced=i
CCCC(=O)NC(Oc1ccc(C(C)=O)cc1)C(Cl)(Cl)Cl (stereo not given),i,-0.55,i,i,-8,i,nt,nt,
N#Cc1ccc(NC(=O)CCNC(=O)c2ccco2)cc1Cl,-10*,-0.98,i,i,-10,i,95*,0.15*,
CC(C)n1c(=O)c(C=Nc2cccc([N+](=O)[O-])c2)c(O)n(CCc2ccccc2)c1=O,i,-2.1,i,i,-7,i,nt,nt,KCNK9 block conf=i;Kir2-1 spec=i;KCNK9 uninduced=i
O=C(COc1ccccc1)c1cn(Cc2ccccc2)c2ccccc12,i,-3.3,-10*,i,-9,i,nt,nt,KCNK9 block conf=52%*;Kir2-1 spec=i;KCNK9 uninduced=53%*
Cc1ccc(N2C(=O)NC(=O)/C(=C\c3cnc(-c4ccccc4)nc3)C2=O)cc1,i,-0.26,i,i,-8,i,nt,nt,
COc1ccccc1OCCCn1cc(C(=O)C2CC2)c2ccccc21,-8.8*,0.63,i,i,-14,i,111*,i,
COc1ccc(N2C(=O)C(=O)N(c3ccc(OC)cc3)P2(=O)N(CCCl)CCCl)cc1,i,nt,nt,nt,nt,nt,nt,nt,
Cc1c(C(=O)c2cccc3ccccc23)c2cccc3c2n1[C@H](CN1CCOCC1)CO3,-11*,0.93,i,i,-3,i,80*,0.16*,
CCCCCn1c(=O)c(C(=O)Nc2ccccc2)c(O)c2ccccc21,i,-0.71,i,i,0,i,nt,nt,

# Assay outcomes (PubChem)
